Data from ChEMBL document CHEMBL1671686, “Carbapenem-resistant KPC-2-producing Escherichia coli in a Tel Aviv Medical Center, 2005 to 2008” (2010).

Key:
Assay type in all cases: functional
Escherichia coli [1] = assay: Antimicrobial activity against Escherichia coli isolate 386T expressing beta-lactamase KPC2, OXA-9 and PFGE cluster 1 isolated from wound of patient by Etest
Summary of the method: (§1)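 Transformant strains. Plasmids purified from the clinical isolates were electroporated into E. coli DH10B. Transformants were selected on LB agar with 100 μg/ml ampicillin, and colonies were PCR-screened for blaKPC before susceptibility testing.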

Escherichia coli [2] = assay: Antimicrobial activity against Escherichia coli isolate 157T expressing beta-lactamase KPC2 and PFGE cluster 3 isolated from urine of patient by Etest; summary of the method: as §1
Escherichia coli [3] = assay: Antimicrobial activity against Escherichia coli isolate 544 expressing beta-lactamase KPC2, TEM and PFGE cluster 4 isolated from abscess of patient by Etest
Escherichia coli [4] = assay: Antimicrobial activity against Escherichia coli isolate 329T expressing beta-lactamase KPC2 and PFGE cluster 2 isolated from blood of patient by Etest; summary of the method: as §1
Escherichia coli [5] = assay: Antimicrobial activity against Escherichia coli isolate 360T expressing beta-lactamase KPC2, OXA-9 and PFGE cluster 1 isolated from urine of patient by Etest; summary of the method: as §1
Escherichia coli [6] = assay: Antimicrobial activity against Escherichia coli isolate 540 expressing beta-lactamase KPC2, TEM and PFGE cluster 4 isolated from synovial fluid of patient by Etest
Escherichia coli [7] = assay: Antimicrobial activity against Escherichia coli isolate 1679 expressing beta-lactamase KPC2, SHV-12, TEM and PFGE cluster 6 isolated from peritoneal fluid of patient by Etest
Escherichia coli [8] = assay: Antimicrobial activity against Escherichia coli isolate 547T expressing beta-lactamase KPC2 and PFGE cluster 4 isolated from blood of patient by Etest; summary of the method: as §1
Escherichia coli [9] = assay: Antimicrobial activity against Escherichia coli isolate 547 expressing beta-lactamase KPC2, TEM and PFGE cluster 4 isolated from blood of patient by Etest
Escherichia coli [10] = assay: Antimicrobial activity against Escherichia coli isolate 543 expressing beta-lactamase KPC2, CTX-M-15, TEM and PFGE cluster 4 isolated from synovial fluid of patient by Etest
Escherichia coli [11] = assay: Antimicrobial activity against Escherichia coli isolate 157 expressing beta-lactamase KPC2, CTX-M-15, TEM and PFGE cluster 3 isolated from urine of patient by Etest
Escherichia coli [12] = assay: Antimicrobial activity against Escherichia coli isolate 329 expressing beta-lactamase KPC2, CTX-M-2, TEM and PFGE cluster 2 isolated from blood of patient by Etest
Escherichia coli [13] = assay: Antimicrobial activity against Escherichia coli isolate 339 expressing beta-lactamase KPC2, TEM and PFGE cluster 5 isolated from peritoneal fluid of patient by Etest
Escherichia coli [14] = assay: Antimicrobial activity against Escherichia coli isolate 1679T expressing beta-lactamase KPC2, TEM and PFGE cluster 6 isolated from peritoneal fluid of patient by Etest; summary of the method: as §1
Escherichia coli [15] = assay: Antimicrobial activity against Escherichia coli DH10B by Etest; conditions: K-12 DH10B
Escherichia coli [16] = assay: Antimicrobial activity against Escherichia coli isolate 339T expressing beta-lactamase KPC2 and PFGE cluster 5 isolated from peritoneal fluid of patient by Etest; summary of the method: as §1
Escherichia coli [17] = assay: Antimicrobial activity against Escherichia coli isolate 543T expressing beta-lactamase KPC2 and PFGE cluster 4 isolated from synovial fluid of patient by Etest; summary of the method: as §1
Escherichia coli [18] = assay: Antimicrobial activity against Escherichia coli isolate 386 expressing beta-lactamase KPC2, CTX-M-15, OXA-9, TEM and PFGE cluster 1 isolated from wound of patient by Etest
Escherichia coli [19] = assay: Antimicrobial activity against Escherichia coli isolate 360 expressing beta-lactamase KPC2, CTX-M-15, OXA-9, TEM and PFGE cluster 1 isolated from urine of patient by Etest
Escherichia coli [20] = assay: Antimicrobial activity against Escherichia coli isolate 386T expressing beta-lactamase KPC2, OXA-9 and PFGE cluster 1 isolated from wound of patient by vitek-2 method in presence of beta-lactamase inhibitor Tazobactam
Summary of the method: (§2)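 Test strains were E. coli DH10B transformants. Plasmids purified from the clinical isolates were electroporated in, transformants selected on LB agar with 100 μg/ml ampicillin, and colonies PCR-screened for blaKPC. Susceptibility of the transformants was then determined by automated Vitek-2 testing.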

Escherichia coli [21] = assay: Antimicrobial activity against Escherichia coli isolate 157 expressing beta-lactamase KPC2, CTX-M-15, TEM and PFGE cluster 3 isolated from urine of patient by vitek-2 method in presence of beta-lactamase inhibitor Tazobactam; conditions: isolate 157, Urine
Summary of the method: (§3)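 Antibiotic susceptibility of clinical carbapenem-resistant E. coli isolates (collected Feb 2005–Oct 2008) determined on the automated Vitek-2 system.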

Escherichia coli [22] = assay: Antimicrobial activity against Escherichia coli DH10B by vitek-2 method in presence of beta-lactamase inhibitor Tazobactam; conditions: K-12 DH10B
Summary of the method: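 Plasmid-free recipient E. coli DH10B, used as the host for electroporation transformants, was tested for susceptibility on the automated Vitek-2 system.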

Escherichia coli [23] = assay: Antimicrobial activity against Escherichia coli isolate 1679 expressing beta-lactamase KPC2, SHV-12, TEM and PFGE cluster 6 isolated from peritoneal fluid of patient by vitek-2 method in presence of beta-lactamase inhibitor Tazobactam; summary of the method: as §3
Escherichia coli [24] = assay: Antimicrobial activity against Escherichia coli isolate 360T expressing beta-lactamase KPC2, OXA-9 and PFGE cluster 1 isolated from urine of patient by vitek-2 method in presence of beta-lactamase inhibitor Tazobactam; summary of the method: as §2
Escherichia coli [25] = assay: Antimicrobial activity against Escherichia coli isolate 386 expressing beta-lactamase KPC2, CTX-M-15, OXA-9, TEM and PFGE cluster 1 isolated from wound of patient by vitek-2 method in presence of beta-lactamase inhibitor Tazobactam; summary of the method: as §3
Escherichia coli [26] = assay: Antimicrobial activity against Escherichia coli isolate 540 expressing beta-lactamase KPC2, TEM and PFGE cluster 4 isolated from synovial fluid of patient by vitek-2 method in presence of beta-lactamase inhibitor Tazobactam
Summary of the method: (§4)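 Clinical carbapenem-resistant E. coli isolates collected at one hospital, February 2005 to October 2008. […] Susceptibilities came from automated Vitek-2 testing.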

Escherichia coli [27] = assay: Antimicrobial activity against Escherichia coli isolate 544 expressing beta-lactamase KPC2, TEM and PFGE cluster 4 isolated from abscess of patient by vitek-2 method in presence of beta-lactamase inhibitor Tazobactam; summary of the method: as §3
Escherichia coli [28] = assay: Antimicrobial activity against Escherichia coli isolate 543T expressing beta-lactamase KPC2 and PFGE cluster 4 isolated from synovial fluid of patient by vitek-2 method in presence of beta-lactamase inhibitor Tazobactam
Summary of the method: (§5)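 Transformants were made by electroporating purified plasmids from clinical isolates into E. coli DH10B. They were selected on LB agar with 100 μg/ml ampicillin and PCR-screened for blaKPC. Susceptibility was then tested on Vitek-2.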

Escherichia coli [29] = assay: Antimicrobial activity against Escherichia coli isolate 329T expressing beta-lactamase KPC2 and PFGE cluster 2 isolated from blood of patient by vitek-2 method in presence of beta-lactamase inhibitor Tazobactam; summary of the method: as §5
Escherichia coli [30] = assay: Antimicrobial activity against Escherichia coli isolate 339T expressing beta-lactamase KPC2 and PFGE cluster 5 isolated from peritoneal fluid of patient by vitek-2 method in presence of beta-lactamase inhibitor Tazobactam; summary of the method: as §2
Escherichia coli [31] = assay: Antimicrobial activity against Escherichia coli isolate 339 expressing beta-lactamase KPC2, TEM and PFGE cluster 5 isolated from peritoneal fluid of patient by vitek-2 method in presence of beta-lactamase inhibitor Tazobactam; summary of the method: as §4
Escherichia coli [32] = assay: Antimicrobial activity against Escherichia coli isolate 1679T expressing beta-lactamase KPC2, TEM and PFGE cluster 6 isolated from peritoneal fluid of patient by vitek-2 method in presence of beta-lactamase inhibitor Tazobactam; summary of the method: as §2
Escherichia coli [33] = assay: Antimicrobial activity against Escherichia coli isolate 543 expressing beta-lactamase KPC2, CTX-M-15, TEM and PFGE cluster 4 isolated from synovial fluid of patient by vitek-2 method in presence of beta-lactamase inhibitor Tazobactam; summary of the method: as §3
Escherichia coli [34] = assay: Antimicrobial activity against Escherichia coli isolate 547T expressing beta-lactamase KPC2 and PFGE cluster 4 isolated from blood of patient by vitek-2 method in presence of beta-lactamase inhibitor Tazobactam; summary of the method: as §2
Escherichia coli [35] = assay: Antimicrobial activity against Escherichia coli isolate 329 expressing beta-lactamase KPC2, CTX-M-2, TEM and PFGE cluster 2 isolated from blood of patient by vitek-2 method in presence of beta-lactamase inhibitor Tazobactam; summary of the method: as §3
Escherichia coli [36] = assay: Antimicrobial activity against Escherichia coli isolate 360 expressing beta-lactamase KPC2, CTX-M-15, OXA-9, TEM and PFGE cluster 1 isolated from urine of patient by vitek-2 method in presence of beta-lactamase inhibitor Tazobactam; conditions: isolate 360, Urine; summary of the method: as §3
Escherichia coli [37] = assay: Antimicrobial activity against Escherichia coli isolate 157T expressing beta-lactamase KPC2 and PFGE cluster 3 isolated from urine of patient by vitek-2 method in presence of beta-lactamase inhibitor Tazobactam; summary of the method: as §5
Escherichia coli [38] = assay: Antimicrobial activity against Escherichia coli isolate 547 expressing beta-lactamase KPC2, TEM and PFGE cluster 4 isolated from blood of patient by vitek-2 method in presence of beta-lactamase inhibitor Tazobactam; summary of the method: as §4

## COLISTIN
Escherichia coli [1]
  MIC: 0.047 µg/mL
Escherichia coli [2]
  MIC: 0.047 µg/mL
Escherichia coli [3]
  MIC: 0.19 µg/mL
Escherichia coli [4]
  MIC: 0.047 µg/mL
Escherichia coli [5]
  MIC: 0.094 µg/mL
Escherichia coli [6]
  MIC: 0.125 µg/mL
Escherichia coli [7]
  MIC: 0.38 µg/mL
Escherichia coli [8]
  MIC: 0.047 µg/mL
Escherichia coli [9]
  MIC: 0.19 µg/mL
Escherichia coli [10]
  MIC: 0.125 µg/mL
Escherichia coli [11]
  MIC: 0.125 µg/mL
Escherichia coli [12]
  MIC: 0.19 µg/mL
Escherichia coli [13]
  MIC: 0.125 µg/mL
Escherichia coli [14]
  MIC: 0.047 µg/mL
Escherichia coli [15]
  MIC: 0.047 µg/mL
Escherichia coli [16]
  MIC: 0.047 µg/mL
Escherichia coli [17]
  MIC: 0.047 µg/mL
Escherichia coli [18]
  MIC: 0.125 µg/mL
Escherichia coli [19]
  MIC: 0.19 µg/mL

## CCN1CCN(C(=O)N[C@@H](C(=O)N[C@@H]2C(=O)N3[C@@H]2SC(C)(C)[C@@H]3C(=O)O)c2ccccc2)C(=O)C1=O [PIPERACILLIN]
Escherichia coli [20]
  MIC: 64 µg/mL
Escherichia coli [21]
  MIC: > 128 µg/mL
Escherichia coli [22]
  MIC: > 1 µg/mL
Escherichia coli [23]
  MIC: > 128 µg/mL
Escherichia coli [24]
  MIC: 64 µg/mL
Escherichia coli [25]
  MIC: > 128 µg/mL
Escherichia coli [26]
  MIC: 64 µg/mL
Escherichia coli [27]
  MIC: > 128 µg/mL
Escherichia coli [28]
  MIC: > 128 µg/mL
Escherichia coli [29]
  MIC: > 128 µg/mL
Escherichia coli [30]
  MIC: 64 µg/mL
Escherichia coli [31]
  MIC: 64 µg/mL
Escherichia coli [32]
  MIC: 64 µg/mL
Escherichia coli [33]
  MIC: > 128 µg/mL
Escherichia coli [34]
  MIC: 64 µg/mL
Escherichia coli [35]
  MIC: > 128 µg/mL
Escherichia coli [36]
  MIC: > 128 µg/mL
Escherichia coli [37]
  MIC: > 128 µg/mL
Escherichia coli [38]
  MIC: 64 µg/mL
